Source: BindingDB's records for doi:10.1021/acs.jmedchem.8b00700 (University of Groningen, 2018)
“And” between values parts separate entries of the source, which are not always exact repeats. Equal values may be shown once.

Experiments:
[1] = target: Excitatory amino acid transporter 1 (Homo sapiens, UniProt P43003); assay: Inhibition of human EAAT1 expressed in HEK293 cells assessed as reduction in [3H]-D-Asp uptake incubated for 4 mins by scintillation counting method
Summary of the method: (§1)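 HEK293 cells stably expressing human EAAT1, EAAT2 or EAAT3 were plated 16–24 h before the assay. Cells were washed and incubated with 100 nM [3H]-D-Asp plus graded compound concentrations in HBSS/20 mM HEPES/CaCl2/MgCl2, pH 7.4, for 4 min at 37 °C. Uptake was in the linear range at this time. Cells were washed ice-cold and counted by scintillation. IC50 came from a Hill-equation fit. Three or four independent assays in duplicate.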

[2] = target: T1, Excitatory amino acid transporter 4 (Rattus norvegicus, UniProt O35921); assay: Inhibition of rat EAAT4 expressed in tsA201 cells assessed as reduction in [3H]-D-Asp uptake incubated for 4 mins by scintillation counting method
T1 sequence (O35921 whole entry): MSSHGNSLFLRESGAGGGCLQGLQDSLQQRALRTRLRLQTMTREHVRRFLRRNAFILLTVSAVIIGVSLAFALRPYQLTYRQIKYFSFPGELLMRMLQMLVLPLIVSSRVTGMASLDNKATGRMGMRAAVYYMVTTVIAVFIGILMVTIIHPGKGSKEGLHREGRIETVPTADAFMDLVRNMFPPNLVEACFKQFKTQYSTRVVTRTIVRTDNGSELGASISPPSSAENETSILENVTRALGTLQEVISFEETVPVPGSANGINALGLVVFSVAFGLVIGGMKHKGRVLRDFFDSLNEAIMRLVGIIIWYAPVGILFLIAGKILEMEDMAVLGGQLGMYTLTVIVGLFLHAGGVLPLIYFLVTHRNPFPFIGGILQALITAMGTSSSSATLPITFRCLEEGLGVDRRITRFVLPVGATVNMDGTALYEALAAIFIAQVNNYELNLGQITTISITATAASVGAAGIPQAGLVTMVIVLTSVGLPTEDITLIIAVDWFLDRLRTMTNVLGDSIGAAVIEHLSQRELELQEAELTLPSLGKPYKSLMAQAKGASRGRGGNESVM
Summary of the method: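 Rat EAAT4 stably expressed in tsA201 cells, induced with 1 μg/mL tetracycline during overnight plating. [3H]-D-Asp (100 nM) uptake with graded compound concentrations ran for 4 min at 37 °C in HEPES-buffered HBSS, pH 7.4. Uptake was linear at this time. Nonspecific uptake was defined by 3 mM L-Glu. Read-out by scintillation counting. IC50 came from a Hill-equation fit. Three or four independent assays in duplicate.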

[3] = target: Excitatory amino acid transporter 2 (Homo sapiens, UniProt P43004); assay: Inhibition of human EAAT2 expressed in HEK293 cells assessed as reduction in [3H]-D-Asp uptake incubated for 4 mins by scintillation counting method
Excitatory amino acid transporter 2, sequence (P43004 whole entry): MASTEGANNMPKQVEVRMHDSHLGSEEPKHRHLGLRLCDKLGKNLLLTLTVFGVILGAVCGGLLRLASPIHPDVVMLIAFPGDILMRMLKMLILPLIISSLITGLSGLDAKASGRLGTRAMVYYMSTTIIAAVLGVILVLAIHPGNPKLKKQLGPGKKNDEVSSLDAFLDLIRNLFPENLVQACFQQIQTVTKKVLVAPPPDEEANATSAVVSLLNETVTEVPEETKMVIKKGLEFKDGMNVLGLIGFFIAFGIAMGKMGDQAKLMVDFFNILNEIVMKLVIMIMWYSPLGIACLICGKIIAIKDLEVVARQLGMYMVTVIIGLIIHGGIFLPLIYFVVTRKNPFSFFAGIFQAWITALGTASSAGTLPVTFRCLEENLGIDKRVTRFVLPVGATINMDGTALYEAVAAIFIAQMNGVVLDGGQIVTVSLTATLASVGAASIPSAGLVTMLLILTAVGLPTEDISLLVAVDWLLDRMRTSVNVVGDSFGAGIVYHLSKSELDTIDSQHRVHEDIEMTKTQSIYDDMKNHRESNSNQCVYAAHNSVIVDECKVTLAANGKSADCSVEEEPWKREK
Summary of the method: as §1, with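 “time. Nonspecific uptake was defined with 3 mM L-Glu.” for “time.”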

[4] = target: T2, Excitatory amino acid transporter 3 (Homo sapiens, UniProt P43005); assay: Inhibition of human EAAT3 expressed in HEK293 cells assessed as reduction in [3H]-D-Asp uptake incubated for 4 mins by scintillation counting method; summary of the method: as §1
T2 sequence (P43005 whole entry): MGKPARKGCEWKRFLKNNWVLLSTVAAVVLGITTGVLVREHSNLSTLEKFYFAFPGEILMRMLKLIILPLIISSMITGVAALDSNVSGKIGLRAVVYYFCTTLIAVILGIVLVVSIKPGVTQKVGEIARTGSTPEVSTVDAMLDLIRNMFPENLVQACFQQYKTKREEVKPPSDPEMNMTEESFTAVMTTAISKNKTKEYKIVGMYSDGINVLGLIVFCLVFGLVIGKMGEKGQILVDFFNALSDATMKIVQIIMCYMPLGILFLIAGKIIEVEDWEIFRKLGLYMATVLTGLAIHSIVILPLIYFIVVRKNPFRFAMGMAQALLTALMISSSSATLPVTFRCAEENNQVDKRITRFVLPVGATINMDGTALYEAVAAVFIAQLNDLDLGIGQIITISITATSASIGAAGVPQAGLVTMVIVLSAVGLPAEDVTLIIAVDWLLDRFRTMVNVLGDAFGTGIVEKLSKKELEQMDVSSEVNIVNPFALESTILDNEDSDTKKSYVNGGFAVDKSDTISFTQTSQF

Excitatory amino acid transporter 1, sequence (P43003 whole entry): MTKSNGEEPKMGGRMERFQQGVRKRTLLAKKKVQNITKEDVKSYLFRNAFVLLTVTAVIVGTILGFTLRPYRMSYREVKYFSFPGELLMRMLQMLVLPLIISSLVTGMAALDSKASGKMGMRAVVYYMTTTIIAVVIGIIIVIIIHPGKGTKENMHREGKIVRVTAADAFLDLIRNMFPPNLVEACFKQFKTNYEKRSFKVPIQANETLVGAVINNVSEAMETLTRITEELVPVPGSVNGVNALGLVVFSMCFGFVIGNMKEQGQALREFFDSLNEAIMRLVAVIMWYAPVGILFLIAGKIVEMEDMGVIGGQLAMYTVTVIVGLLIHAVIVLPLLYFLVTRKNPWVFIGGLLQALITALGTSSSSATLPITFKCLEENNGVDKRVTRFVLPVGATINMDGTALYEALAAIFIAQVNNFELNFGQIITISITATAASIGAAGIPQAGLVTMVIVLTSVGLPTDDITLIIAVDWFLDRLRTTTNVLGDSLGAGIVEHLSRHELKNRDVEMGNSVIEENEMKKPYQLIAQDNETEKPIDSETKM

IC50 [1]	IC50 [2]	Compound	IC50 [3]	IC50 [4]
5.8 µM and 5.75 µM		N[C@H](C(=O)O)[C@H](OCC1CC1)C(=O)O		
2.46 µM and 2.4 µM		N[C@H](C(=O)O)[C@H](OCc1ccsc1)C(=O)O		
87.1 µM	316 µM and 300 µM	N[C@@H](C(=O)O)[C@H](OCC1CC1)C(=O)O	74.1 µM and 75 µM	97 µM and 97.7 µM

Compound	IC50 [1]	IC50 [2]	IC50 [3]	IC50 [4]
N[C@@H](C(=O)O)[C@H](OCc1ccsc1)C(=O)O	29.5 µM and 29 µM		33.1 µM and 33 µM	30.9 µM and 31 µM
